ChEMBL document CHEMBL4028873, “The Discovery of a Dual TTK Protein Kinase/CDC2-Like Kinase (CLK2) Inhibitor for the Treatment of Triple Negative Breast Cancer Initiated from a Phenotypic Screen” (J Med Chem, 2017)
The source made the active and inactive calls. The calls are words filed in the database; no cut-off is given here.

Experiments:
[1] = Clearance in rat at 2 mg/kg, iv; type: ADME, organism-based; settings: in vivo
[2] = Mean residence time in SCID mouse at 10 mg/kg, iv; type: ADME, organism-based; settings: in vivo
[3] = Mean residence time in rat at 2 mg/kg, iv; type: ADME, organism-based; settings: in vivo
[4] = Clearance in SCID mouse at 10 mg/kg, iv; type: ADME, organism-based; settings: in vivo
[5] = Volume of distribution at steady state in rat at 2 mg/kg, iv; type: ADME, organism-based; settings: in vivo, read-out: Vdss
[6] = Metabolic stability in human liver S9 fraction assessed as percent of compound remaining after 60 mins; type: ADME, tissue-based; settings: read-out: Stability
CAL-51 [7] = assay: Cytotoxicity against human CAL51 cells assessed as reduction in cell viability after 3 days by CellTiter-Glo assay; type: functional, cell-based; settings: CAL-51, 72 h
BT-474 = assay: Cytotoxicity against human BT474 cells assessed as reduction in cell viability after 3 days by CellTiter-Glo assay; type: cell-based; settings: BT-474, 72 h
[8] = Metabolic stability in rat liver S9 fraction assessed as percent of compound remaining after 60 mins; type: ADME, tissue-based; settings: read-out: Stability
CAL-51 [9] = assay: Antiproliferative activity against human CAL51 cells xenografted in SCID mouse assessed as tumor growth inhibition at 5 mg/kg, iv administered every 4 days for 16 days; type: functional, organism-based
Method in brief: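 Mice bearing tumors of about 125 mm3 randomized (n = 8−10/group) and given compound intravenously at the listed doses and schedules. Tumors measured twice weekly by digital caliper on long and short axes; volume = width² × length/2.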

Mus musculus = assay: Toxicity in SCID mouse xenografted with human CAL51 cells assessed as loss in body weight at 5 mg/kg, iv administered every 4 days for 16 days relative to control; type: organism-based; settings: in vivo

| SMILES | IC50 (CAL-51 [7]) [nM] | IC50 (BT-474) [nM] | remaining at 1 h [8] [%] | further results |
| --- | --- | --- | --- | --- |
| CNC(=O)c1ccc(Nc2nc(O[C@H]3CC[C@@](C)(O)CC3)c3c(-c4ccc5nc(C)oc5c4)c[nH]c3n2)c(OC)c1 | 8 | 10000 | 76 | clearance [1]: 17.6 mL/min/kg; MRT [2]: 1 h; MRT [3]: 2.9 h; clearance [4]: 52.2 mL/min/kg; Vd [5]: 2.9 L/kg; remaining at 1 h [6]: 65% |
| CNC(=O)c1ccc(Nc2nc(OC3CCC3)c3c(-c4ccc5nc(C)oc5c4)c[nH]c3n2)c(OC)c1 | 47 | 10000 |  |  |
| CNC(=O)c1ccc(Nc2nc(OC3CCCC3)c3c(-c4ccc5oc(C)nc5c4)c[nH]c3n2)c(OC)c1 | 642 | 10000 | 86 |  |
| CNC(=O)c1ccc(Nc2nc(OC(C)C)c3c(-c4ccc5nc(C)oc5c4)c[nH]c3n2)c(OC)c1 | 40 | 946 | 69 | clearance [1]: 33.9 mL/min/kg; MRT [2]: 4.8 h; MRT [3]: 3.5 h; clearance [4]: 7.71 mL/min/kg; Vd [5]: 7.2 L/kg; remaining at 1 h [6]: 78% |
| COc1cc(C(=O)NC(C)(C)CO)ccc1Nc1nc(OC2CCCC2)c2c(-c3ccc4nc(C)oc4c3)c[nH]c2n1 | 109 | 6090 |  |  |
| CNC(=O)c1ccc(Nc2nc(OC3CCCC3)c3c(-c4ccc(-c5ncc[nH]5)cc4)c[nH]c3n2)c(OC)c1 | 8 | 1730 | 64 |  |
| CNC(=O)c1ccc(Nc2nc(OC3CCOCC3)c3c(-c4ccc5nc(C)oc5c4)c[nH]c3n2)c(OC)c1 | 20 | 10000 | 75 | clearance [1]: 22.6 mL/min/kg; MRT [2]: 1.8 h; MRT [3]: 2.9 h; clearance [4]: 67.6 mL/min/kg; Vd [5]: 3.8 L/kg; remaining at 1 h [6]: 70% |
| CNC(=O)c1ccc(Nc2nc(O)c3c(-c4ccc5nc(C)oc5c4)c[nH]c3n2)c(OC)c1 | 10000 | 10000 |  |  |
| CNC(=O)c1ccc(Nc2nc(OC3CCCC3)c3c(-c4ccncc4)c[nH]c3n2)c(OC)c1 | 17 | 10000 | 83 |  |
| CNC(=O)c1ccc(Nc2nc(OC3CCCC3)c3c(-c4ccc5nc(C)oc5c4)c[nH]c3n2)c(C)c1 | 349 | 9610 |  |  |
| CNC(=O)c1ccc(Nc2nc(OC3CCCC3)c3c(-c4ccc(OC)cc4)c[nH]c3n2)c(OC)c1 | 491 | 10000 | 76 |  |
| CNC(=O)c1ccc(Nc2nc(OC3CCCC3)c3c(-c4cccnc4)c[nH]c3n2)c(OC)c1 | 79 | 10000 | 59 |  |
| COc1cc(C(=O)NC2COC2)ccc1Nc1nc(OC2CCCC2)c2c(-c3ccc4nc(C)oc4c3)c[nH]c2n1 | 123 | 10000 | 91 | clearance [1]: 13 mL/min/kg; MRT [2]: 1.4 h; MRT [3]: 4.7 h; clearance [4]: 14.3 mL/min/kg; Vd [5]: 3.7 L/kg; remaining at 1 h [6]: 79% |
| CNC(=O)c1ccc(Nc2nc(OC3CCCC3)c3c(-c4cccc(O)c4)c[nH]c3n2)c(OC)c1 | 71 | 10000 |  |  |
| COc1cc(C(=O)N(C)C)ccc1Nc1nc(OC2CCCC2)c2c(-c3ccc4nc(C)oc4c3)c[nH]c2n1 | 113 | 8310 |  |  |
| CNC(=O)c1ccc(Nc2nc(OC3CCCC3)c3c(-c4ccc5nc[nH]c5c4)c[nH]c3n2)c(OC)c1 | 17 | 158 | 46 |  |
| CNC(=O)c1ccc(Nc2nc(OC3CCCC3)c3c(-c4ccccc4)c[nH]c3n2)c(OC)c1 | 496 | 10000 | 86 |  |
| CNC(=O)c1ccc(Nc2nc(OC3CCCC3)c3c(-c4ccc(O)cc4)c[nH]c3n2)c(OC)c1 | 13 | 3320 | 1 |  |

| SMILES | IC50 (CAL-51 [7]) [nM] | IC50 (BT-474) [nM] | remaining at 1 h [8] [%] | further results |
| --- | --- | --- | --- | --- |
| CC(=O)O[C@@]12CO[C@@H]1C[C@H](O)[C@@]1(C)C(=O)[C@H](O)C3=C(C)[C@@H](OC(=O)[C@H](O)[C@@H](NC(=O)OC(C)(C)C)c4ccccc4)C[C@@](O)([C@@H](OC(=O)c4ccccc4)[C@H]21)C3(C)C [DOCETAXEL ANHYDROUS] |  |  |  | TGI (CAL-51 [9]): Active; Activity (Mus musculus): 20% |
| CNC(=O)c1ccc(Nc2nc(OC3COC3)c3c(-c4ccc5nc(C)oc5c4)c[nH]c3n2)c(OC)c1 | 8 | 243 |  |  |
| COc1cc(C(=O)N2CCN(C)CC2)ccc1Nc1nc(OC2CCCC2)c2c(-c3ccc4nc(C)oc4c3)c[nH]c2n1 | 37 | 3210 |  |  |
| COc1cc(C(=O)NCC(C)(C)O)ccc1Nc1nc(OC2CCCC2)c2c(-c3ccc4nc(C)oc4c3)c[nH]c2n1 | 61 | 10000 |  |  |
| CNC(=O)c1ccc(Nc2nc(OC3CCCC3)c3c(-c4ccc5cn[nH]c5c4)c[nH]c3n2)c(OC)c1 | 338 | 10000 | 85 |  |
| COc1ccccc1Nc1nc(OC2CCCC2)c2c(-c3ccc4nc(C)oc4c3)c[nH]c2n1 | 771 | 10000 |  |  |
| CNC(=O)c1ccc(Nc2nc(OC3CCCC3)c3c(-c4ccc(-c5ccn[nH]5)cc4)c[nH]c3n2)c(OC)c1 | 61 | 10000 | 84 |  |
| CNC(=O)c1ccc(Nc2nc(OCCOC)c3c(-c4ccc5nc(C)oc5c4)c[nH]c3n2)c(OC)c1 | 147 | 3760 |  |  |
| CNC(=O)c1ccc(Nc2nc(OCCO)c3c(-c4ccc5nc(C)oc5c4)c[nH]c3n2)c(OC)c1 | 56 | 694 |  |  |
| CNC(=O)c1ccc(Nc2nc(O[C@H]3CCOC3)c3c(-c4ccc5nc(C)oc5c4)c[nH]c3n2)c(OC)c1 | 17 | 3760 | 62 | clearance [1]: 27.4 mL/min/kg; MRT [2]: 0.73 h; MRT [3]: 1 h; clearance [4]: 19.1 mL/min/kg; Vd [5]: 1.6 L/kg; remaining at 1 h [6]: 62% |
| CNC(=O)c1ccc(Nc2nc(OC3CCCC3)c3c(-c4ccc(-c5nnc[nH]5)cc4)c[nH]c3n2)c(OC)c1 | 77 | 4860 | 84 |  |
| CNC(=O)c1ccc(Nc2nc(OC3CCCC3)c3c(-c4cn[nH]c4)c[nH]c3n2)c(OC)c1 | 9 | 8120 | 36 |  |
| CNC(=O)c1ccc(Nc2nc(OC3CCCC3)c3c(-c4cccc(CO)c4)c[nH]c3n2)c(OC)c1 | 30 | 9990 | 54 |  |
| CNC(=O)c1ccc(Nc2nc(OC3CCCC3)c3c(-c4ccc(CO)cc4)c[nH]c3n2)c(OC)c1 | 89 | 10000 | 18 |  |
| COc1cc(C(=O)N2CCOCC2)ccc1Nc1nc(OC2CCCC2)c2c(-c3ccc4nc(C)oc4c3)c[nH]c2n1 | 351 | 6390 |  |  |
| CNC(=O)c1ccc(Nc2nc(OC3CCCC3)c3c(-c4cc[nH]n4)c[nH]c3n2)c(OC)c1 | 460 | 10000 | 53 |  |
| CNC(=O)c1ccc(Nc2nc(O[C@H]3CC[C@](C)(O)CC3)c3c(-c4ccc5nc(C)oc5c4)c[nH]c3n2)c(OC)c1 | 15 | 893 |  |  |
